According to ChEMBL document CHEMBL4118097, “Selective Inhibitors of Dual Leucine Zipper Kinase (DLK, MAP3K12) with Activity in a Model of Alzheimer's Disease” (J Med Chem, 2017):

Key:
[1] = biological target: Histamine H1 receptor (Homo sapiens) (UniProt P35367); assay: Binding affinity to recombinant human H1 receptor at 10 uM relative to control
Procedure, shortened: (§1)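 Broad radioligand-binding and enzyme screening panel covering 42 targets (biogenic amine and neuropeptide receptors, ion channels, neurotransmitter transporters, acetylcholinesterase). Single test concentration of 10 μM. Results expressed as binding relative to control, with a hit defined as >50% of control.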

[2] = biological target: Fibroblast growth factor receptor 1 (Homo sapiens) (UniProt P11362); assay: Inhibition of recombinant His-tagged human FGFR1 cytoplasmic domain expressed in baculovirus expression system at 1 uM by FRET assay relative to control
Procedure, shortened: (§2)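 Single-point screen at 1 μM compound in a 220-kinase panel run by Life Technologies (SelectScreen). Z′-LYTE format: phosphorylation of a labeled peptide substrate read by FRET. Values are reported as percent inhibition.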

[3] = biological target: Tyrosine-protein kinase TXK (Homo sapiens) (UniProt P42681); assay: Inhibition of recombinant N-terminal GST-tagged human TXK (260 to 527 residues) expressed in baculovirus expression system at 1 uM by FRET assay relative to control
Procedure, shortened: (§3)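 Single-concentration screen at 1 μM in Life Technologies SelectScreen, across a 220-kinase panel. Z′-LYTE format measures phosphorylation of a labeled peptide by FRET. Results are reported as percent inhibition.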

[4] = biological target: Muscarinic acetylcholine receptor M3 (Homo sapiens) (UniProt P20309); assay: Binding affinity to recombinant human M3 acetylcholine receptor at 10 uM relative to control; procedure, shortened: as §1
[5] = biological target: Tyrosine-protein kinase BTK (Homo sapiens) (UniProt Q06187); assay: Inhibition of recombinant full length His-tagged human BTK cytoplasmic domain expressed in baculovirus expression system at 1 uM by FRET assay relative to control
[6] = biological target: 5-hydroxytryptamine receptor 2A (Homo sapiens) (UniProt P28223); assay: Binding affinity to 5HT2A receptor (unknown origin) receptor at 10 uM relative to control; procedure, shortened: as §1
[7] = biological target: Receptor-type tyrosine-protein kinase FLT3 (Homo sapiens) (UniProt P36888); assay: Inhibition of recombinant His-tagged human FLT3 cytoplasmic domain expressed in baculovirus expression system at 1 uM by FRET assay relative to control; procedure, shortened: as §2
[8] = biological target: Focal adhesion kinase 1 (Homo sapiens) (UniProt Q05397); assay: Inhibition of recombinant full length GST-tagged human FAK expressed in baculovirus expression system at 1 uM by FRET assay relative to control; procedure, shortened: as §3
[9] = biological target: Eukaryotic elongation factor 2 kinase (Homo sapiens) (UniProt O00418); assay: Inhibition of recombinant full length GST-tagged human eEF2K expressed in Escherichia coli at 1 uM by FRET assay relative to control
[10] = biological target: Ribosomal protein S6 kinase alpha-2 (Homo sapiens) (UniProt Q15349); assay: Inhibition of recombinant full length GST-tagged human RSK3 expressed in insect cells at 1 uM by FRET assay relative to control; procedure, shortened: as §3
[11] = biological target: Serine/threonine-protein kinase D1 (Homo sapiens) (UniProt Q15139); assay: Inhibition of PKD1 (unknown origin) at 1 uM by FRET assay relative to control
[12] = biological target: Peroxisome proliferator-activated receptor alpha (Homo sapiens) (UniProt Q07869); assay: Binding affinity to recombinant human PPARalpha at 10 uM relative to control; procedure, shortened: as §1
[13] = biological target: Substance-P receptor (Homo sapiens) (UniProt P25103); assay: Binding affinity to recombinant human NK1 receptor at 10 uM relative to control; procedure, shortened: as §1
[14] = biological target: T1, Mitogen-activated protein kinase 9 (Homo sapiens, UniProt P45984); assay: Inhibition of recombinant full length His-tagged human JNK2 ([…]) expressed in baculovirus expression system at by FRET assay
[15] = biological target: Activin receptor type-1 (Homo sapiens) (UniProt Q04771); assay: Inhibition of recombinant GST-tagged human ALK2 catalytic domain (147 to end residues) at 1 uM by FRET assay relative to control
[16] = biological target: SRSF protein kinase 1 (Homo sapiens) (UniProt Q96SB4); assay: Inhibition of recombinant full length His-tagged human SRPK1 expressed in baculovirus expression system at 1 uM by FRET assay relative to control
[17] = biological target: Maternal embryonic leucine zipper kinase (Homo sapiens) (UniProt Q14680); assay: Inhibition of recombinant GST-tagged human MELK expressed in baculovirus expression system at 1 uM by FRET assay relative to control; procedure, shortened: as §2
[18] = biological target: Cyclin-dependent kinase 1/cyclin B1 (Homo sapiens) (UniProt P06493+P14635); assay: Inhibition of recombinant full length His-tagged human CDK1/CyclinB expressed in baculovirus expression system at 1 uM by FRET assay relative to control
[19] = biological target: T2, Mitogen-activated protein kinase kinase kinase 12 (Homo sapiens, UniProt Q12852); assay: Binding affinity to N-terminally GST-tagged wild type human DLK (1 to 520 residues) expressed in sf21 insect cells using N-terminally His-tagged MKK4 K131M as substrate after 60 mins in presence of ATP by TR-FRET assay
T2 sequence (Q12852 whole entry): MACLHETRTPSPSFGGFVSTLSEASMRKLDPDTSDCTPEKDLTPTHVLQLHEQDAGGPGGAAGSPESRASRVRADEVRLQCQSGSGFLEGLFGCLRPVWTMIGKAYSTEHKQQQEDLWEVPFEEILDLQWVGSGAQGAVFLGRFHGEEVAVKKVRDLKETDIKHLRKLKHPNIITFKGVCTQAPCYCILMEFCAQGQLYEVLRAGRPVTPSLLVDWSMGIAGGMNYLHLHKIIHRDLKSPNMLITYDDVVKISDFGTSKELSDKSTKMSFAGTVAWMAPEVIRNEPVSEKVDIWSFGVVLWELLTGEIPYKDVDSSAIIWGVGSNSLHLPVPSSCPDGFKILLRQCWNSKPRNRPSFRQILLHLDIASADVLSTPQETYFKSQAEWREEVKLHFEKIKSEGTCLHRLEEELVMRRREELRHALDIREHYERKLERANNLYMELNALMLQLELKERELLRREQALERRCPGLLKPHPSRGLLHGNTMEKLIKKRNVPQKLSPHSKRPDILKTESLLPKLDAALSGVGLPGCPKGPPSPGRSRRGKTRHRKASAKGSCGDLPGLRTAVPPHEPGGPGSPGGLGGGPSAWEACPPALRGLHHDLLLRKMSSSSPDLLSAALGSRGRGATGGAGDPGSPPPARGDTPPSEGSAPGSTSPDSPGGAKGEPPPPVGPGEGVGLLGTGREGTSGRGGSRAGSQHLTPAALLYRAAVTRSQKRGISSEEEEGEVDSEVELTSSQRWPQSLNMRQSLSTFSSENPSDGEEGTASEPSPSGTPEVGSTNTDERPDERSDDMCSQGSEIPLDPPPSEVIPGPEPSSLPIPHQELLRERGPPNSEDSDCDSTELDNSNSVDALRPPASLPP

[20] = biological target: T1, Mitogen-activated protein kinase 9; assay: Inhibition of recombinant full length His-tagged human JNK2 ([…]) expressed in baculovirus expression system at 1 uM by FRET assay relative to control

Chain of Serine/threonine-protein kinase D1 (Homo sapiens) (Q15139 whole entry, looked up): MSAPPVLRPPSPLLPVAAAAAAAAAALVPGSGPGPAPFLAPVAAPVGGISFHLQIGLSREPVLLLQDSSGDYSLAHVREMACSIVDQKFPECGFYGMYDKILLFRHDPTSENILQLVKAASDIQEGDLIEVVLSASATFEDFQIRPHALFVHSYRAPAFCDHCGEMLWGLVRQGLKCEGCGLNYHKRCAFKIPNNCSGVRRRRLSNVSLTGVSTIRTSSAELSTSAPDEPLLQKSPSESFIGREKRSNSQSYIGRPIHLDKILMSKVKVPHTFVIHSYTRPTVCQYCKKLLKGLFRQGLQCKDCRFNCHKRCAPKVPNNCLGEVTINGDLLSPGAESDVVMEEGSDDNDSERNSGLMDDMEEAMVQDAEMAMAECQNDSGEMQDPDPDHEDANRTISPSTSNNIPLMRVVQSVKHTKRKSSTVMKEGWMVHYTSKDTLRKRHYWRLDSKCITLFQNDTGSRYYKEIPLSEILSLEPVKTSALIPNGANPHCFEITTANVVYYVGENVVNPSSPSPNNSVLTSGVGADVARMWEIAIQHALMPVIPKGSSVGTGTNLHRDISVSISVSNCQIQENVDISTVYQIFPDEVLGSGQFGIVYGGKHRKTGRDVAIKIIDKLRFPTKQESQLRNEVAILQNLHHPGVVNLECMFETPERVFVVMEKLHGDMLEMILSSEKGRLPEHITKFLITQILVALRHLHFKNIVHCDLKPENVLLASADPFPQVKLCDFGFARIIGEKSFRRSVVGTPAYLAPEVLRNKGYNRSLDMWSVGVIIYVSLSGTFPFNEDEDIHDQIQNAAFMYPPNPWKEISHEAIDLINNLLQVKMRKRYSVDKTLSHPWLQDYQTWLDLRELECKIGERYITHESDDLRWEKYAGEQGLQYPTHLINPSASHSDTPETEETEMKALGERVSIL
Chain of Substance-P receptor (Homo sapiens) (P25103 whole entry): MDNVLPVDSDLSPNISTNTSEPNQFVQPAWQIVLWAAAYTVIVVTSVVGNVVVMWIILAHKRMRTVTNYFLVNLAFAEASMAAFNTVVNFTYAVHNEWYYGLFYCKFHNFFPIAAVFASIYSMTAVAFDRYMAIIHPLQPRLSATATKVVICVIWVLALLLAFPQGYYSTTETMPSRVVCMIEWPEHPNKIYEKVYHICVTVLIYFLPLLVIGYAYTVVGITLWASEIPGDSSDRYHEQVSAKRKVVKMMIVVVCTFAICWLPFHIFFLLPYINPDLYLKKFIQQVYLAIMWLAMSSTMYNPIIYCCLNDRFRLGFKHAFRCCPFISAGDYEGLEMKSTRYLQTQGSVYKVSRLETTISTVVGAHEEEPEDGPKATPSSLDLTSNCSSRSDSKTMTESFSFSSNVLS
Chain of Ribosomal protein S6 kinase alpha-2 (Homo sapiens) (Q15349 whole entry): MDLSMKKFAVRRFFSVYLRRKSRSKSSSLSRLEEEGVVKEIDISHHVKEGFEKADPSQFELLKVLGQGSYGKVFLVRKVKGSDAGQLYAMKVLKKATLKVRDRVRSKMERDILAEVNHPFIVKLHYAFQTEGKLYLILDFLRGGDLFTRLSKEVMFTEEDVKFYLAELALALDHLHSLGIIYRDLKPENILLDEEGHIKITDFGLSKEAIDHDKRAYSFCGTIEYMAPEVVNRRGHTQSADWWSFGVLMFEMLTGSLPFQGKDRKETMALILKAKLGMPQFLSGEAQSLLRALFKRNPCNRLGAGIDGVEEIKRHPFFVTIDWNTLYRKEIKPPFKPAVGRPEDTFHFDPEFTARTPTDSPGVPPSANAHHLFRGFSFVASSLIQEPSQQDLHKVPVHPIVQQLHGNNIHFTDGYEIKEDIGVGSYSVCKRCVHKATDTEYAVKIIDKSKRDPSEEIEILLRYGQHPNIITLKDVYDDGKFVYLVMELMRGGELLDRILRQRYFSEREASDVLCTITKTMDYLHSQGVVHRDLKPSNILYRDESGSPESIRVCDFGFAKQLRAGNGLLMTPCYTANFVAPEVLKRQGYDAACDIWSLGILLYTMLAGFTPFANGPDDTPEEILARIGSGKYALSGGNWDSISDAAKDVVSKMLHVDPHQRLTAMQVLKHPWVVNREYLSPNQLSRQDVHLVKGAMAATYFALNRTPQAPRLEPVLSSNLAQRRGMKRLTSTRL
Chain of SRSF protein kinase 1 (Homo sapiens) (Q96SB4 whole entry): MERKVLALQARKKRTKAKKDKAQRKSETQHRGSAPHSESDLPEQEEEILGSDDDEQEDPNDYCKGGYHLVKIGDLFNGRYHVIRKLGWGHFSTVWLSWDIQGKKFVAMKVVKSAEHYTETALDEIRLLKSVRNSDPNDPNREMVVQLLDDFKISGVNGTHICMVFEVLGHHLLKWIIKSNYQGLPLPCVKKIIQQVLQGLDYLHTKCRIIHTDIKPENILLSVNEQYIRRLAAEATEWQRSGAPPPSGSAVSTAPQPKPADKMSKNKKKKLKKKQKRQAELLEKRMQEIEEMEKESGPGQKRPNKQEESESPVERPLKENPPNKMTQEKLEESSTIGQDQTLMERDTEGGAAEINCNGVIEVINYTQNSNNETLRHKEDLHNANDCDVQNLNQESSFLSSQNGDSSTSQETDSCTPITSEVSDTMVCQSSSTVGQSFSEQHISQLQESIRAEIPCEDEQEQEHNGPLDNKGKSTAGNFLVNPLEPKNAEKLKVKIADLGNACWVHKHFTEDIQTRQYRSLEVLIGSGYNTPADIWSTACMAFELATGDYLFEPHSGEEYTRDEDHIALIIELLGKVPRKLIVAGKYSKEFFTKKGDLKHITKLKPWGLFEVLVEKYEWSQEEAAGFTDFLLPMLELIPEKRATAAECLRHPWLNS
Chain of Focal adhesion kinase 1 (Homo sapiens) (Q05397 2-1052 limits assumed): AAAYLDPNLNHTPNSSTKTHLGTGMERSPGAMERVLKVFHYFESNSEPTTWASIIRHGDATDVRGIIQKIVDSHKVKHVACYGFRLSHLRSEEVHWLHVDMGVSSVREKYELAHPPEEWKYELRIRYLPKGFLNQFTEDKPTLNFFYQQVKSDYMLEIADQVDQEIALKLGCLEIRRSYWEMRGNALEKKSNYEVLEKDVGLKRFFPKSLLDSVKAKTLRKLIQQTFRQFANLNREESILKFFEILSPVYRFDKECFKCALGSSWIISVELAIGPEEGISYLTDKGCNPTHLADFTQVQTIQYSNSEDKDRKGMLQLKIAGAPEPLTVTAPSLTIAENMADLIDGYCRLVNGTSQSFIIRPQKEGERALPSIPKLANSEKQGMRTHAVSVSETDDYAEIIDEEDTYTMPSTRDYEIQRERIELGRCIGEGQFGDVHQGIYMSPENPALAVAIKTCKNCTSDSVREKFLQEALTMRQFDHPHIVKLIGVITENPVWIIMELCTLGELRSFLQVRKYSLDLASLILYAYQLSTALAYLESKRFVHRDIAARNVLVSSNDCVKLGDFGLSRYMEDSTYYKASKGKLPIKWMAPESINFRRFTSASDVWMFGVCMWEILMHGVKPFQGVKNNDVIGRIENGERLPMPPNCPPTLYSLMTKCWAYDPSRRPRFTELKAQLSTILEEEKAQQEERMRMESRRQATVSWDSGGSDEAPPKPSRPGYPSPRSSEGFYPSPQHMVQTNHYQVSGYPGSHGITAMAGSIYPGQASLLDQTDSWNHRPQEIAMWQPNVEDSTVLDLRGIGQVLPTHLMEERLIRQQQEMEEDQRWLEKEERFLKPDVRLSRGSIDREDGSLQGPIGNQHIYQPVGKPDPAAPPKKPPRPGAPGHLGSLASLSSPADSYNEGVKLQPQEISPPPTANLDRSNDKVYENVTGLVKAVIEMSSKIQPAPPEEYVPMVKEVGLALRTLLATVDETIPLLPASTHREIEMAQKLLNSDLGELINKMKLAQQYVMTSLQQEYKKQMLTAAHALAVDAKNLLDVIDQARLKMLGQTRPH
Chain of 5-hydroxytryptamine receptor 2A (Homo sapiens) (P28223 whole entry, the tested form may be a part): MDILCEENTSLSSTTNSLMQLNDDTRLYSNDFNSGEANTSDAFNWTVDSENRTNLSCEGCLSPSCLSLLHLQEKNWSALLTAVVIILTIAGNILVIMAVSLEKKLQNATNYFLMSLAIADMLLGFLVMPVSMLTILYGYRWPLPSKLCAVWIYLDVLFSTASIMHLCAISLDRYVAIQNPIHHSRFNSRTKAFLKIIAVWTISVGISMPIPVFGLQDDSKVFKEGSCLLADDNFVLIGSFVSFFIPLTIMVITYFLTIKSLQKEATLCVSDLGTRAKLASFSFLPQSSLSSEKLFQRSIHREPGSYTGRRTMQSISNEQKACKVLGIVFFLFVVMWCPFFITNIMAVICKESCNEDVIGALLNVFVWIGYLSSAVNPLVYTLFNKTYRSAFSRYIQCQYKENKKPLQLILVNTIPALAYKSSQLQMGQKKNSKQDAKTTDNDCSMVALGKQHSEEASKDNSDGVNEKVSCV
Chain of Eukaryotic elongation factor 2 kinase (Homo sapiens) (O00418 whole entry): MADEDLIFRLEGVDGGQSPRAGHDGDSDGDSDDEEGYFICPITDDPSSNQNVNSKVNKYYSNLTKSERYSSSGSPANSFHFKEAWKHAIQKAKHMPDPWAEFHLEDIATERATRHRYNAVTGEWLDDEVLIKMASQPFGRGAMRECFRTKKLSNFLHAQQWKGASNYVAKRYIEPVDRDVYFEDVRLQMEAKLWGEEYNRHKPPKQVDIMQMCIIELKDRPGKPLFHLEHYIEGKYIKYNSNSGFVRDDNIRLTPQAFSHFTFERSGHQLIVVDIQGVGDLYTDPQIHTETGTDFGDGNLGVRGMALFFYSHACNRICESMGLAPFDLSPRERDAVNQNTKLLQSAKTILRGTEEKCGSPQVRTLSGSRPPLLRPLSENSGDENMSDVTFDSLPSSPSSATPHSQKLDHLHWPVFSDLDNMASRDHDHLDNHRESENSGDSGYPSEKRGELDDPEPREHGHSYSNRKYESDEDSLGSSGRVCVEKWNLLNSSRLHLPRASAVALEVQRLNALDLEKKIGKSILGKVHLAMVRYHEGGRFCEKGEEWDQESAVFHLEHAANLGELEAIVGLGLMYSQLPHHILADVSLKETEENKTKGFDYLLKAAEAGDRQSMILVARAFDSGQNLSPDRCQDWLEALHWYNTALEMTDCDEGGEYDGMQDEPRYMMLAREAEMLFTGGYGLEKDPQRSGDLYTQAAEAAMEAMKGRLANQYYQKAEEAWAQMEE

## Nc1ncc(-c2cc([C@H]3[C@@H]4CN(C5COC5)C[C@@H]43)n(CC3CC3)n2)cc1C(F)(F)F
[1]
  Activity: > 50%
[2]
  inhibition: 3.4%
[3]
  inhibition: 25.6%
[4]
  Activity: > 50%
[5]
  inhibition: 19.9%
[6]
  Activity: > 50%
[7]
  inhibition: 66.5%
[8]
  inhibition: 10.4%
[9]
  inhibition: -5.1%
[10]
  inhibition: 3.5%
[11]
  inhibition: 10%
[12]
  Activity: > 50%
[13]
  Activity: > 50%
[14]
  IC50: > 10000 nM
[15]
  inhibition: 25.8%
[16]
  inhibition: -1.7%
[17]
  inhibition: 12.6%
[18]
  inhibition: 2.4%
[19]
  Ki: 4 nM
[20]
  inhibition: 0.6%

## CC(C)n1nc(-c2cnc(N)c(OC(F)(F)F)c2)cc1[C@H]1[C@@H]2CN(C3COC3)C[C@@H]21
[1]
  Activity: > 50%
[2]
  inhibition: 2.4%
[3]
  inhibition: 4.7%
[4]
  Activity: > 50%
[5]
  inhibition: 9.9%
[6]
  Activity: > 50%
[7]
  inhibition: 52.5%
[8]
  inhibition: 11.1%
[9]
  inhibition: 4.4%
[10]
  inhibition: 3.6%
[11]
  inhibition: 20%
[12]
  Activity: > 50%
[13]
  Activity: > 50%
[14]
  IC50: > 10000 nM
[15]
  inhibition: 10.9%
[16]
  inhibition: 1%
[17]
  inhibition: 30.4%
[18]
  inhibition: 16%
[19]
  Ki: 3 nM
[20]
  inhibition: 4.4%
